According to ChEMBL document CHEMBL5154878, “Potent Inhibition of SARS-CoV-2 nsp14 N7-Methyltransferase by Sulfonamide-Based Bisubstrate Analogues” (J Med Chem, 2022):
The source made the active and inactive calls. The rule behind the calls is not given here.

Assays:
[1] = biological target: Replicase polyprotein 1ab (Severe acute respiratory syndrome coronavirus 2, UniProt P0DTD1); test: Inhibition of N7-MTase activity of SARS-CoV-2 N-terminus hexahistidine tag nsp14 expressed in Escherichia coli C2566 using [3H]SAM as substrate incubated for 30 mins in presence of mGpppAC4 synthetic RNA by radioactive filter binding assay
[2] = biological target: Replicase polyprotein 1ab (Severe acute respiratory syndrome coronavirus 2) (UniProt P0DTD1); test: Inhibition of N7-MTase activity of SARS-CoV-2 N-terminus hexahistidine tag nsp14 expressed in Escherichia coli C2566 at 5 uM using [3H]SAM as substrate incubated for 30 mins in presence of mGpppAC4 synthetic RNA by filter binding assay relative to control
[3] = Inhibition of N7-MTase activity of SARS-CoV N-terminus hexahistidine tag nsp14 expressed in Escherichia coli C2566 using [3H]SAM as substrate incubated for 30 mins in presence of mGpppAC4 synthetic RNA by radioactive filter binding assay; design: species or system Severe acute respiratory syndrome-related coronavirus
[4] = biological target: Replicase polyprotein 1ab (Severe acute respiratory syndrome coronavirus 2) (UniProt P0DTD1); test: Binding affinity to SARS-CoV-2 N-terminus hexahistidine tag nsp14 expressed in Escherichia coli C2566 assessed as change in melting temperature at 0.5 mM by SYPRO orange dye based thermal shift assay
Outline: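 nsp14 (freshly purified, 5 μM, in 20 mM Hepes pH 7.5, 150 mM NaCl, ≤5% DMSO) incubated with compound from 500 μM down to 8.4 nM (3-fold serial dilution) plus Sypro Orange 0.00056×. Melt ramp 1 °C per minute, 25–95 °C. Tm from Boltzmann fit; ΔTm taken against DMSO control. Duplicates; Kd from inflection of ΔTm versus concentration.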

[5] = tested on: Severe acute respiratory syndrome coronavirus 2; test: Binding affinity to SARS-CoV N-terminus hexahistidine tag nsp14 expressed in Escherichia coli C2566 assessed as shift in melting temperature at >2 uM by SYPRO orange dye based thermal shift assay
[6] = Inhibition of human RNA N7-MTase expressed in Escherichia coli measured using [3H]SAM as substrate incubated for 30 mins in presence of mGpppAC4 synthetic RNA by radioactive filter binding assay
[7] = Selectivity index, ratio of IC50 for human RNA N7-MTase to IC50 for SARS-CoV-2 nsp14 N7-MTase activity using [3H]SAM as substrate incubated for 30 mins in presence of mGpppAC4 synthetic RNA by radioactive filter binding assay
Homo sapiens = organism: Homo sapiens; test: Inhibition of human RNA N7-MTase expressed in Escherichia coli measured upto 50 uM using [3H]SAM as substrate incubated for 30 mins in presence of mGpppAC4 synthetic RNA by radioactive filter binding assay; conditions: DDE = dose-dependent effect
[8] = biological target: Replicase polyprotein 1ab (Severe acute respiratory syndrome coronavirus 2) (UniProt P0DTD1); test: Inhibition of N7-MTase activity of SARS-CoV-2 N-terminus hexahistidine tag nsp14 expressed in Escherichia coli C2566 assessed as fold change using [3H]SAM as substrate incubated for 30 mins in presence of mGpppAC4 synthetic RNA by radioactive filter binding assay

Row | SMILES | IC50 [1] | inhibition [2] | other results
1 | Nc1ncnc2c1ncn2[C@@H]1O[C@H](CNS(=O)(=O)c2cccc([N+](=O)[O-])c2)[C@@H](O)[C@H]1O | 3590 nM | 80% | 
2 | CCN(C[C@H]1O[C@@H](n2cnc3c(N)ncnc32)[C@H](O)[C@@H]1O)S(=O)(=O)c1cccc(C#N)c1 | 960 nM | 65% | 
3 | Nc1ncnc2c1ncn2[C@@H]1O[C@H](CNS(=O)(=O)c2ccc(C(F)(F)F)cc2[N+](=O)[O-])[C@@H](O)[C@H]1O | 3500 nM | 60% | IC50 [3]: 3300 nM
4 | CCN(C[C@H]1O[C@@H](n2cnc3c(N)ncnc32)[C@H](O)[C@@H]1O)S(=O)(=O)c1ccc(Cl)c(Cl)c1 | 100 nM | 100% | 
5 | N#Cc1cccc(S(=O)(=O)NC[C@H]2O[C@@H](n3cnc4c(N)ncnc43)[C@H](O)[C@@H]2O)c1 | 5300 nM | 80% | 
6 | Nc1ncnc2c1ncn2[C@@H]1O[C@H](CNS(=O)(=O)c2ccc(Cl)c(Cl)c2)[C@@H](O)[C@H]1O | 482 nM | 87% | 
7 | COc1ccc(S(=O)(=O)N(CCCCNc2cccc3ccccc23)C[C@H]2O[C@@H](n3cnc4c(N)ncnc43)[C@H](O)[C@@H]2O)cc1[N+](=O)[O-] | 30 nM | 100% | ΔTm [4]: 11 °C; Activity [5]: Active
8 | Nc1ncnc2c1ncn2[C@@H]1O[C@H](CNS(=O)(=O)c2ccc([N+](=O)[O-])cc2Cl)[C@@H](O)[C@H]1O |  | 21% | 
9 | COc1cc([N+](=O)[O-])ccc1S(=O)(=O)NC[C@H]1O[C@@H](n2cnc3c(N)ncnc32)[C@H](O)[C@@H]1O | 5100 nM | 77% | IC50 [3]: 25000 nM
10 | COc1ccc(S(=O)(=O)NC[C@H]2O[C@@H](n3cnc4c(N)ncnc43)[C@H](O)[C@@H]2O)cc1[N+](=O)[O-] | 146 nM | 90% | 
11 | COc1ccc(S(=O)(=O)NC[C@H]2O[C@@H](n3cnc4c(N)ncnc43)[C@H](O)[C@@H]2O)c([N+](=O)[O-])c1 | 1400 nM | 70% | IC50 [3]: 2600 nM
12 | Nc1ncnc2c1ncn2[C@@H]1O[C@H](CNS(=O)(=O)c2cccc(Cl)c2)[C@@H](O)[C@H]1O |  | 20% | 
13 | Nc1ncnc2c1ncn2[C@@H]1O[C@H](CNS(=O)(=O)c2ccc(Cl)cc2)[C@@H](O)[C@H]1O | 13000 nM | 25% | 
14 | CCOC(=O)CCCCN(C[C@H]1O[C@@H](n2cnc3c(N)ncnc32)[C@H](O)[C@@H]1O)S(=O)(=O)c1ccc(OC)c([N+](=O)[O-])c1 | 114 nM | 100% | 
15 | Cc1ccc(S(=O)(=O)NC[C@H]2O[C@@H](n3cnc4c(N)ncnc43)[C@H](O)[C@@H]2O)cc1[N+](=O)[O-] | 342 nM | 100% | 
16 | CCN(C[C@H]1O[C@@H](n2cnc3c(N)ncnc32)[C@H](O)[C@@H]1O)S(=O)(=O)c1cccc(Cl)c1 | 442 nM | 65% | 
17 | Cc1ccc(S(=O)(=O)NC[C@H]2O[C@@H](n3cnc4c(N)ncnc43)[C@H](O)[C@@H]2O)cc1Cl | 344 nM | 90% | 

Row | SMILES | IC50 [1] | inhibition [2] | other results
18 | COc1ccc(S(=O)(=O)N(CCCCOC(C)=O)C[C@H]2O[C@@H](n3cnc4c(N)ncnc43)[C@H](O)[C@@H]2O)cc1[N+](=O)[O-] | 80 nM | 100% | 
19 | Nc1ncnc2c1ncn2[C@@H]1O[C@H](CNS(=O)(=O)c2cccc([N+](=O)[O-])c2Cl)[C@@H](O)[C@H]1O | 2100 nM | 75% | IC50 [3]: 1400 nM
20 | CCN(C[C@H]1O[C@@H](n2cnc3c(N)ncnc32)[C@H](O)[C@@H]1O)S(=O)(=O)c1ccc(OC)c([N+](=O)[O-])c1 | 44 nM | 100% | 
21 | CCc1ccc(S(=O)(=O)NC[C@H]2O[C@@H](n3cnc4c(N)ncnc43)[C@H](O)[C@@H]2O)cc1[N+](=O)[O-] | 244 nM | 98% | 
22 | Nc1ncnc2c1ncn2[C@@H]1O[C@H](CNS(=O)(=O)c2ccc(F)c([N+](=O)[O-])c2)[C@@H](O)[C@H]1O | 4400 nM | 87% | 
23 | CCN(C[C@H]1O[C@@H](n2cnc3c(N)ncnc32)[C@H](O)[C@@H]1O)S(=O)(=O)c1ccc(C(F)(F)F)cc1[N+](=O)[O-] | 5000 nM | 84% | 
24 | Nc1ncnc2c1ncn2[C@@H]1O[C@H](CNS(=O)(=O)c2ccc([N+](=O)[O-])cc2)[C@@H](O)[C@H]1O | 14100 nM | 25% | IC50 [3]: 7600 nM
25 | CCN(C[C@H]1O[C@@H](n2cnc3c(N)ncnc32)[C@H](O)[C@@H]1O)S(=O)(=O)c1cccc([N+](=O)[O-])c1 | 516 nM | 75% | 
26 | Nc1ncnc2c1ncn2[C@@H]1O[C@H](CNS(=O)(=O)c2ccc(Br)c([N+](=O)[O-])c2)[C@@H](O)[C@H]1O | 2900 nM | 85% | 
27 | CCN(C[C@H]1O[C@@H](n2cnc3c(N)ncnc32)[C@H](O)[C@@H]1O)S(=O)(=O)c1ccc(OC)c(C#N)c1 | 19 nM | 100% | IC50 [6]: 52800 nM; Ratio IC50 [7]: > 2000; ΔTm [4]: 11 °C; inhibition (Homo sapiens): Dde; fold change (FC) [8]: 2000; Activity [5]: Active
28 | N#Cc1cc(S(=O)(=O)NC[C@H]2O[C@@H](n3cnc4c(N)ncnc43)[C@H](O)[C@@H]2O)ccc1Cl | 1010 nM | 100% | 
29 | COc1ccc(S(=O)(=O)NC[C@H]2O[C@@H](n3cnc4c(N)ncnc43)[C@H](O)[C@@H]2O)cc1C#N | 514 nM | 100% | 
30 | CCN(C[C@H]1O[C@@H](n2cnc3c(N)ncnc32)[C@H](O)[C@@H]1O)S(=O)(=O)c1ccc(C)c(Cl)c1 | 56 nM | 95% | ΔTm [4]: 11 °C; Activity [5]: Active
31 | CCN(C[C@H]1O[C@@H](n2cnc3c(N)ncnc32)[C@H](O)[C@@H]1O)S(=O)(=O)c1ccc(C)c([N+](=O)[O-])c1 | 38 nM | 100% | 
32 | N#Cc1cc(S(=O)(=O)NC[C@H]2O[C@@H](n3cnc4c(N)ncnc43)[C@H](O)[C@@H]2O)ccc1F | 899 nM | 90% | 
33 | CCN(C[C@H]1O[C@@H](n2cnc3c(N)ncnc32)[C@H](O)[C@@H]1O)S(=O)(=O)c1ccc(Br)c([N+](=O)[O-])c1 | 80 nM | 100% | 
